Source: PubChem BioAssay
NPY Y2 blocker: NPY-Y2 (human) receptor antagonism; P49146; NPY-Y2 expressing cells, antagonist mode; inhibition, % at 2.7 µM; 140,000 compounds, 0.99% hits; AID 793; in the data active means inhibition above about 17%;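 further: 0% = vehicle with agonist challenge and 100% = reference antagonist with challenge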
Target sequence (P49146 whole entry, looked up): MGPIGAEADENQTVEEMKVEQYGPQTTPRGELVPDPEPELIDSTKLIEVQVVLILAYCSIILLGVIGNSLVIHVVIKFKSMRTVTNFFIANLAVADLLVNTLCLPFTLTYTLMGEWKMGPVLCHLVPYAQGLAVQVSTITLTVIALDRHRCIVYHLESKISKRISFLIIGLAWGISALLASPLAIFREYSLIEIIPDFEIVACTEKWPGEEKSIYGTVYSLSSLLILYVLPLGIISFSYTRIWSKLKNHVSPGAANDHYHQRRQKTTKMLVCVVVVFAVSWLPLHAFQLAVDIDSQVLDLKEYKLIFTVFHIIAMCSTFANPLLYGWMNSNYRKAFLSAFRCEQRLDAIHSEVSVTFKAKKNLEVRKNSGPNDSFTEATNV
Cl transport mod: KCC2 (human) Cl- transport modulation; KCC2 cells, thallium flux FluoZin-2 fluorescence; B-score of Tl+ flux slope (higher = more flux/activation; lower = inhibition) at 10 µM; 190,000 compounds, 2.2% hits;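 active means thallium flux slope and its plate-corrected score both differing from the plate sample mean at a set confidence after two filtering rounds, in either direction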;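 further: slope of fluorescence scaled to starting intensity during 10 to 20 s after thallium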
NPY-Y1 antag: NPY-Y1 (human) receptor antagonism | P25929 | HEK293-CNG Y1 cells, membrane potential fluorescence; NPY at EC95, then isoproterenol | inhibition, % at 3.6 µM | 200,000 compounds, 1% hits | AID 1040;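 active means inhibition above the campaign mean inhibition of all tested compounds plus 3 SD, cut at about 20% in these data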;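 further: 0% = DMSO wells given NPY plus isoproterenol and 100% = isoproterenol alone without NPY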
Target sequence (P25929 whole entry, looked up): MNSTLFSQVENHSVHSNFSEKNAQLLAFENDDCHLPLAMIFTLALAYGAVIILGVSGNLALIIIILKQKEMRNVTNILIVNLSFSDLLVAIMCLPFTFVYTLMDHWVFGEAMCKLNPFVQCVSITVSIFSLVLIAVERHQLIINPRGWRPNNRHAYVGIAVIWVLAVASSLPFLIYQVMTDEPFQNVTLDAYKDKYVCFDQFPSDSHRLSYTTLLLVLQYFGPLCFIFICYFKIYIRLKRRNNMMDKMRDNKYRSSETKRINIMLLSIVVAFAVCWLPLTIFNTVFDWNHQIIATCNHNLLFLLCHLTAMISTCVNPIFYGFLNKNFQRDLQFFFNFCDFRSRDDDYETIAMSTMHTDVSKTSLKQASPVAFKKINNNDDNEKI
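Test system: HEK293 cells co-expressing NPY Y1 receptor and cyclic-nucleotide gated channel; Also added: NPY (25 nM), isoproterenol (1 µM), Ro 20-1724 (25 µM); Compound dosing: one concentration, 3.6 µM, in 0.4% DMSO; Timing: dye 3 h, compound 60 min room temperature, stimulation 45 min; Technique: Membrane-potential fluorescent dye readout.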
Furin inhibitor: inhibitors of human furin. P09958. purified furin, fluorogenic substrate cleavage. inhibition, % at 20 µM or 30 µM. 220,000 compounds, 0.061% hits. AID 463115; in the data active means inhibition above about 25%
NPY-Y1 PAM-ag: potentiates or activates human NPY-Y1 receptor | P25929 | NPY-Y1 expressing cells, potentiator/agonist activation | activation, % at 3.6 µM | AID 1304 | 220,000 compounds, 0.37% hits; in the data active means activation above about 33%, passing the limit was not always enough;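 further: cells stimulated with NPY at EC10 then isoproterenol at EC100; 0% = low agonist plus stimulus and 100% = saturating agonist plus stimulus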
NPY-Y2 PAM-ag: human NPY-Y2 potentiation or agonism, primary screen. P49146. cells expressing NPY-Y2, potentiator/agonist read-out. activation, % at 3.6 µM. 220,000 compounds, 0.45% hits. AID 1359; in the data active means activation above about 27%;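 further: cells stimulated with NPY near EC25 plus isoproterenol at EC100; 0% = vehicle plus submaximal agonist and 100% = vehicle plus saturating agonist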
KCC2 sec1: KCC2 (human) modulation, secondary assay; 3,700 compounds, 15% hits; AID 1713; shares compounds with Cl transport mod; normalised thallium flux (F/F0 slope) at 10 µM; HEK293-KCC2, thallium flux, FluoZin2 fluorescence; active compounds read high;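 active means thallium flux slope above the same plate's solvent-only control mean plus 3 SD; inconclusive means the two replicate wells disagree; inactive means no significant difference from solvent-only control wells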
KCC2 bumet counter: bumetanide-insensitive thallium flux in KCC2 cells with ouabain, counter-screen | shares compounds with Cl transport mod | HEK293-KCC2 + bumetanide/ouabain, thallium flux FluoZin2; active compounds read high | normalized thallium flux at 10 µM | 3,700 compounds, 49% hits;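 active means thallium entry rate above the same plate's blocked-transporter control wells by more than 3 SD; inconclusive means the two repeat wells disagree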;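 further: raw slope of fluorescence over initial fluorescence between 10 and 20 s after thallium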
KCC2 sec2: KCC2 (human) modulation, second secondary assay. 3,700 compounds, 23% hits. shares compounds with Cl transport mod. AID 1715. HEK293-KCC2, thallium flux FluoZin2 fluorescence; actives lie on both sides; F/F0 rise rate, 10–20 s post-thallium. normalized thallium flux at 10 µM;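 active means thallium flux slope more than 3 SD above or below the plate's solvent-only control mean, mostly below; inconclusive means the two repeat wells disagreed; inactive means no significant shift from solvent-only controls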;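 further: raw slope with 0.1% DMSO as baseline and bumetanide as block control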
HEK293 Tl flux: parental HEK flux effect, counter-screen | thallium flux rate (normalised fluorescence) at 10 µM | shares compounds with Cl transport mod | HEK293 parental cells, thallium flux FluoZin2, ouabain; baseline-ratio fluorescence slope, 10–20 s after thallium | 3,700 compounds, 46% hits;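 active means thallium flux rate significantly above the same plate's solvent-only control wells, beyond their mean plus 3 SD; inconclusive means the two replicate wells gave conflicting results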
KCC2 retest ouab: KCC2 (human) modulation, ouabain retest | HEK293-KCC2, thallium flux FluoZin2 fluorescence; bidirectional: low = inhibitor, high = activator | raw Tl+ flux slope (below DMSO = inhibition, above = activation) at 10 µM | 3,700 compounds, 48% hits | shares compounds with Cl transport mod | AID 1717;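 active means thallium flux slope beyond 3 SD from same-plate DMSO control mean in most replicates, usually higher, sometimes lower; inconclusive means repeat tests gave conflicting results; inactive means no significant difference from controls in most replicates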;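 further: slope of initial-normalized fluorescence between seconds 10 and 20 after thallium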
HEK counter2: counter-screen for KCC2 modulators: effect in parental HEK293 cells | thallium flux FluoZin-2 fluorescence slope | shares compounds with Cl transport mod | thallium flux slope at 10 µM | 3,700 compounds, 33% hits | AID 1718;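 active means thallium flux slope above the same plate's solvent-control mean plus 3 SD in both duplicate wells; inconclusive means duplicate wells that disagreed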;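 further: run without ouabain in cells lacking the KCC2 cotransporter; slope of fluorescence scaled to its starting value between 10 and 20 s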
* marks the source's active call; other numbers are inactive results; ? = inconclusive; / = not tested or not shown. An excerpt weighted towards active compounds, which were near 3.7% of everything screened.

SMILES	NPY Y2 blocker	Cl transport mod	NPY-Y1 antag	Furin inhibitor	NPY-Y1 PAM-ag	NPY-Y2 PAM-ag	KCC2 sec1	KCC2 bumet counter	KCC2 sec2	HEK293 Tl flux	KCC2 retest ouab	HEK counter2
Cc1cccc(NC(=O)Nc2cc(C)cc(C)n2)c1	/	-0.026	2	-7	-4	-14	/	/	/	/	/	/
CC1CCCC(C)N1c1nnc(NC(=O)c2cc(-c3ccc(Br)cc3)on2)s1 (stereo unspecified)	3	12*	-2	-18	-21	5	0.0087	0.02*	0.028	0.011*	?	?
COc1ccc(/C=N/Nc2ccc(C(=O)O)cc2)cc1Br	/	-0.5	-2	-34	11	1	/	/	/	/	/	/
N#Cc1nc(-c2cccs2)oc1N1CCN(Cc2ccccc2)CC1	8	/	0	-20	-44	-11	0.018	?	0.023*	0.0071	0.014	0.01
CCCCC(=O)Nc1cccc(C(=O)Nc2ccccc2C(=O)O)c1	/	/	-5	-13	-9	1	/	/	/	/	/	/
CCOc1ccc(N2C(=O)CS/C2=N/NC(=O)COc2ccc3ccccc3c2)cc1	0	-5*	-2	-4	-8	-4	0.0087	0.006	0.029*	0.0045	0.016*	0.011
COc1ccccc1C(=O)NCc1ccccc1	0	1.3	0	-13	-29	-7	/	/	/	/	/	/
CCN(CCCNC(=O)CN(C)S(=O)(=O)c1cccc2nsnc12)c1ccccc1	1	/	-5	-27	1	6	0.0059	0.0043	?	0.0074	0.016	0.0097
Cc1oc(-c2cc(F)ccc2F)nc1CN1CCN(c2cnccn2)CC1	/	-5*	5	-25	-3	2	0.011	0.006	0.03	0.0076	0.065	?
Cc1cc(C)cc(N2C(=O)CSC2c2ccccn2)c1 (stereo unspecified)	/	0.007	-3	-8	-2	-10	/	/	/	/	/	/
NC(=O)c1ccc(NC(=O)COC(=O)C2CC(=O)N(Cc3ccccc3)C2)cc1 (stereo unspecified)	/	-0.24	-2	-28	0	6	/	/	/	/	/	/
O=C(CSc1nnc(CNc2ccccc2)o1)N1CCCc2ccccc21	1	-4.9*	-4	-10	-1	15	0.016	0.0046	0.024*	0.0073	0.014	0.0096
COc1ccc(C(CNC(=O)c2cccc(N(C)C)c2)N2CCCC2)cc1 (stereo unspecified)	5	1.1	-3	-35	1	5	/	/	/	/	/	/
CCOC(=O)C1=NNC2(c3ccc(C)cc3)C(=O)N(c3ccc(Cl)cc3)C(=O)C12 (stereo unspecified)	6	0.088	-6	-10	-2	13	/	/	/	/	/	/
CC1=CC(C)(C)n2c(O)c(N=NC(N)=S)c3cc(C)cc1c32	-3	8.7*	-4	-14	-11	12	0.012*	0.033*	0.03	0.016*	?	0.011*
N#Cc1cccnc1N1CCC(C(N)=O)CC1	/	1.9	/	-20	10	8	/	/	/	/	/	/
COc1ccc(-c2[nH]ncc2-c2cnn(-c3ccccc3)c2)c(O)c1	-1	-1.1	3	-26	2	11	/	/	/	/	/	/
COc1ccc(/C(N)=N/OC(=O)CN(C)S(=O)(=O)c2ccc(C)cc2)cc1	/	-1.7	1	-8	2	-27	/	/	/	/	/	/
O=C(CNC1CCCCCC1)Nc1ccc(N2CCCC2)cc1	6	0.22	-5	-20	17	-10	/	/	/	/	/	/
Cn1c2c(c(=O)n(C)c1=O)C(C(F)(F)F)(C(F)(F)F)N=C(c1ccccc1Cl)N2	-1	-0.59	-2	-7	-5	11	/	/	/	/	/	/
O=C(Nc1nc(-c2ccccc2)cs1)c1cccs1	2	-1.2	7	-17	-7	-9	?	0.0094*	0.031	0.0073	?	0.0099
CC(/C=N/n1c(-c2ccco2)n[nH]c1=S)=C\c1ccco1	3	4.7*	-1	-2	-14	6	0.0082	0.027*	0.038	0.018*	0.028*	0.02*
N=C1S/C(=C\c2ccco2)C(=O)N1c1nccs1	/	19*	-2	-13	-31	-1	0.028*	0.075*	?	0.028*	0.049*	0.015*
COCCNC(=O)/C(C#N)=c1\s/c(=C\c2ccccc2OC(F)F)c(=O)n1Cc1ccccc1	/	0.31	4	-30	21	1	/	/	/	/	/	/
CCOC(=O)CNC(=O)c1sc(NC(=O)c2ccccc2F)nc1C	-1	0.41	6	-12	18	6	/	/	/	/	/	/
SMILES	NPY Y2 blocker	Cl transport mod	NPY-Y1 antag	Furin inhibitor	NPY-Y1 PAM-ag	NPY-Y2 PAM-ag	KCC2 sec1	KCC2 bumet counter	KCC2 sec2	HEK293 Tl flux	KCC2 retest ouab	HEK counter2
COc1ccc(-c2csc3[nH]c(=S)n(-c4ccccc4)c(=O)c23)cc1OC	3	0.43	-2	-3	-11	5	/	/	/	/	/	/
Nn1c(COc2ccc(Cl)cc2)n[nH]c1=S	/	-3.3*	5	-20	-29	-2	0.0097	0.0072	?	0.0076	0.035*	0.0099
CSc1cccc(NC(=O)C2CCN(S(=O)(=O)c3ccc(F)cc3)CC2)c1	-1	/	-8	-15	0	-11	0.0077	0.0053	0.034	0.0044	?	0.01
COc1ccc(C(=O)On2c(-c3ccc(Br)cc3)nc3ccccc3c2=O)cc1	0	5.8*	8	-23	-12	-2	0.0062	?	0.039*	0.012*	?	0.022*
CC1CCCCN1C(=O)COc1ccccc1F (stereo unspecified)	/	-0.38	2	-4	6	-8	/	/	/	/	/	/
O=C1CCC/C(=N\NC(=O)c2ccc(COc3ccccc3-c3ccccc3)cc2)C1	/	0.0034	3	-4	-20	-12	/	/	/	/	/	/
S=c1nc(C2CC2)n(-c2ccccc2)[nH]1	/	4*	/	-19	-3	12	0.014*	0.012*	0.031	0.01*	?	?
